# Measured values reported in ChEMBL document CHEMBL3098104, “Design, synthesis and preliminary SAR studies of novel N-arylmethyl substituted piperidine-linked aniline derivatives as potent HIV-1 NNRTIs” (Bioorg Med Chem, 2014).
# Experiments:
# [1] = system: Human immunodeficiency virus 1; experiment: Fold resistance, ratio of EC50 for HIV1 RES056 expressing K103N/Y181C mutant infected in human MT4 cells to EC50 for wild-type HIV1 3B infected in human MT4 cells; assay type: functional
# Summary of the method: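 MTT protection assay in MT-4 cells run in parallel against the K103N/Y181C double mutant (RES056) and wild-type IIIB. Viability read 5 days after infection. Fold resistance = EC50 against the mutant divided by EC50 against IIIB. Median of two or three parallel assays.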
# [2] = Selectivity index, ratio of CC50 for human MT4 cells to EC50 for HIV1 RES056 harboring reverse transcriptase K103N/Y181C mutant infected in human MT4 cells; assay type: toxicity, cell-based; settings: read-out: Ratio CC50/EC50
# Summary of the method: (§1)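 MT-4 cells pelleted 5 min at 1000 rpm, resuspended at 6 × 10^5 cells/ml and plated. Compounds added from 10× stocks at the start, in triplicate wells, to HIV-infected and mock-infected cells in parallel. Viability read by MTT 5 days after infection. EC50 is 50% protection from virus-induced cytotoxicity. CC50 is 50% loss of viability in mock-infected cells. SI = CC50/EC50. Median of two or three parallel assays.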
# [3] = Selectivity index, ratio of CC50 for human MT4 cells to EC50 for HIV1 3B infected in human MT4 cells; assay type: toxicity, cell-based; settings: read-out: Ratio CC50/EC50
# Summary of the method: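 MT-4 cells at 6 × 10^5 cells/ml, in triplicate wells, infected with HIV-1 IIIB or mock-infected. Compounds added from 10× stocks at the start of infection. MTT viability read on day 5. SI = CC50 (mock-infected cells) / EC50 (IIIB). Median of two or three parallel assays.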
# [4] = system: Human immunodeficiency virus 2; experiment: Antiviral activity against HIV2 ROD infected in human MT4 cells assessed as inhibition of viral cytopathicity after 5 days by MTT assay; assay type: functional, organism-based; settings: Human immunodeficiency virus 2, ISOLATE ROD, MT4, 120 h
# Summary of the method: (§2)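 HIV-infected MT-4 cells were compared with mock-infected wells in triplicate. Exponentially growing cells were pelleted for 5 min at 1000 rpm and resuspended at 6 × 10^5 cells/ml. Compound was added at the start of infection from stocks at 10× final concentration. Viability was read by MTT five days post-infection. EC50 is the concentration giving 50% protection against virus-induced cytotoxicity, taken as the median of two or three parallel assays.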
# [5] = Cytotoxicity against human MT4 cells assessed as cell viability after 5 days by MTT assay; assay type: cell-based
# Summary of the method: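 Mock-infected MT-4 cells, from exponentially growing cultures pelleted and resuspended at 6 × 10^5 cells/ml, were run in triplicate wells alongside the infected series. Compound was added from 10× stocks at the start of the experiment. Viability was read by MTT after five days. CC50 is the concentration that lowers viability by 50%, taken as the median of two or three parallel assays.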
# [6] = system: Human immunodeficiency virus 1; experiment: Antiviral activity against HIV1 RES056 harboring reverse transcriptase K103N/Y181C mutant infected in human MT4 cells assessed as inhibition of viral cytopathicity after 5 days by MTT assay; assay type: functional, organism-based; settings: Human immunodeficiency virus 1, RES056, MT4, 120 h; summary of the method: as §1
# [7] = system: Human immunodeficiency virus 1; experiment: Antiviral activity against wild-type HIV1 3B infected in human MT4 cells assessed as inhibition of viral cytopathicity after 5 days by MTT assay; assay type: functional, organism-based; settings: Human immunodeficiency virus 1, 3B, MT4, 120 h; summary of the method: as §2
# [8] = target: Human immunodeficiency virus type 1 reverse transcriptase (Human immunodeficiency virus 1, UniProt Q72547); experiment: Inhibition of wild-type HIV1 reverse transcriptase assessed as incorporation of biotin-labeled dUTP
# Summary of the method: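 HIV-1 RT enzyme assay with poly(A)·oligo(dT)15 as template-primer. Incorporation of digoxigenin- and biotin-labeled dUTP into DNA was read colorimetrically with the peroxidase substrate ABTS.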
structure (smiles),measurement,setting,value
Cc1cc(C)c(Oc2ccc([N+](=O)[O-])c(NC3CCN(Cc4ccncc4)CC3)c2)c(C)c1,Ratio EC50,[1],>258
same,selectivity ratio,[2],< 1
same,selectivity ratio,[3],258
same,EC50,[4],> 21 µM
same,CC50 at 120 h,[5],21 µM
same,EC50,[6],> 21 µM
same,EC50,[7],0.082 µM
Cc1cc(C#N)cc(C)c1Oc1ccc([N+](=O)[O-])c(NC2CCN(Cc3ccc(S(C)(=O)=O)cc3)CC2)c1,IC50,[8],0.36 µM
same,Ratio EC50,[1],>10770
same,selectivity ratio,[3],> 10800
same,EC50,[4],> 234 µM
same,CC50 at 120 h,[5],> 234 µM
same,EC50,[6],> 234 µM
same,EC50,[7],0.022 µM
Cc1cc(C)c(Oc2ccc([N+](=O)[O-])c(NC3CCN(Cc4ccccc4)CC3)c2)c(C)c1,Ratio EC50,[1],>37
same,selectivity ratio,[2],< 1
same,selectivity ratio,[3],37
same,EC50,[4],> 25 µM
same,CC50 at 120 h,[5],25 µM
same,EC50,[6],> 25 µM
same,EC50,[7],0.66 µM
CC(C)Nc1cccnc1N1CCN(C(=O)c2cc3cc(NS(C)(=O)=O)ccc3[nH]2)CC1 [DELAVIRDINE],Ratio EC50,[1],>277
same,selectivity ratio,[3],> 277
same,CC50 at 120 h,[5],> 36 µM
same,EC50,[6],> 36 µM
Cc1cc(C#N)cc(C)c1Oc1ccc([N+](=O)[O-])c(NC2CCN(Cc3ccc(C(=O)O)cc3)CC2)c1,Ratio EC50,[1],>159
same,selectivity ratio,[2],< 1
same,selectivity ratio,[3],159
same,EC50,[4],> 30 µM
same,CC50 at 120 h,[5],30 µM
same,EC50,[6],> 30 µM
same,EC50,[7],0.19 µM
O=c1[nH]cnc2c1ncn2[C@H]1CC[C@@H](CO)O1 [DIDANOSINE],selectivity ratio,[2],> 12
same,selectivity ratio,[3],> 11
same,EC50,[4],18 µM
same,CC50 at 120 h,[5],> 212 µM
same,EC50,[7],19 µM
Cc1cc(C)c(Oc2ccc([N+](=O)[O-])c(NC3CCN(Cc4ccc(C(N)=O)cc4)CC3)c2)c(C)c1,Ratio EC50,[1],>457
same,selectivity ratio,[2],< 1
same,selectivity ratio,[3],457
same,EC50,[4],> 27 µM
same,CC50 at 120 h,[5],27 µM
same,EC50,[6],> 27 µM
same,EC50,[7],0.059 µM
Cc1cc(C)c(Oc2ccc([N+](=O)[O-])c(NC3CCN(Cc4ccc(CO)cc4)CC3)c2)c(C)c1,Ratio EC50,[1],>255
same,selectivity ratio,[2],< 1
same,selectivity ratio,[3],255
same,EC50,[4],> 25 µM
same,CC50 at 120 h,[5],25 µM
same,EC50,[6],> 25 µM
same,EC50,[7],0.096 µM
Cc1cc(C)c(Oc2ccc([N+](=O)[O-])c(NC3CCN(Cc4ccc([N+](=O)[O-])cc4)CC3)c2)c(C)c1,Ratio EC50,[1],>70
same,selectivity ratio,[2],< 1
same,selectivity ratio,[3],70
same,EC50,[4],> 147 µM
same,CC50 at 120 h,[5],147 µM
same,EC50,[6],> 147 µM
same,EC50,[7],2.1 µM
Cc1cc(C#N)cc(C)c1Oc1ccc(N)c(NC2CCN(Cc3ccc(S(N)(=O)=O)cc3)CC2)c1.Cl,Ratio EC50,[1],114
same,selectivity ratio,[2],4.4
same,selectivity ratio,[3],505
same,EC50,[4],> 22 µM
same,CC50 at 120 h,[5],22 µM
same,EC50,[6],4.8 µM
same,EC50,[7],0.043 µM
Cc1cc(C#N)cc(C)c1Oc1ccc([N+](=O)[O-])c(NC2CCN(Cc3ccc(C(N)=O)cc3)CC2)c1,Ratio EC50,[1],>430
same,selectivity ratio,[2],< 1
same,selectivity ratio,[3],430
same,EC50,[4],> 27 µM
same,CC50 at 120 h,[5],27 µM
same,EC50,[6],> 27 µM
same,EC50,[7],0.062 µM
Cc1cc(C#N)cc(C)c1Oc1ccc([N+](=O)[O-])c(NC2CCN(Cc3ccccc3)CC2)c1,Ratio EC50,[1],>4.4
same,selectivity ratio,[2],< 1
same,selectivity ratio,[3],4.4
same,EC50,[4],> 2.8 µM
same,CC50 at 120 h,[5],2.8 µM
same,EC50,[6],> 2.8 µM
same,EC50,[7],0.63 µM
Cc1cc(C)c(Oc2ccc([N+](=O)[O-])c(NC3CCN(Cc4ccc(S(C)(=O)=O)cc4)CC3)c2)c(C)c1,Ratio EC50,[1],>5895
same,selectivity ratio,[2],< 1
same,selectivity ratio,[3],5900
same,EC50,[4],> 158 µM
same,CC50 at 120 h,[5],158 µM
same,EC50,[6],> 158 µM
same,EC50,[7],0.027 µM
COC(=O)c1ccc(CN2CCC(Nc3cc(Oc4c(C)cc(C)cc4C)ccc3[N+](=O)[O-])CC2)cc1,Ratio EC50,[1],>246
same,selectivity ratio,[3],> 246
same,EC50,[4],> 248 µM
same,CC50 at 120 h,[5],> 248 µM
same,EC50,[6],> 248 µM
same,EC50,[7],1 µM
Cc1cc(C#N)cc(C)c1Oc1ccc([N+](=O)[O-])c(NC2CCN(Cc3ccc(S(N)(=O)=O)cc3)CC2)c1,Ratio EC50,[1],>782
same,selectivity ratio,[2],< 1
same,selectivity ratio,[3],782
same,EC50,[4],> 23 µM
same,CC50 at 120 h,[5],23 µM
same,EC50,[6],> 23 µM
same,EC50,[7],0.029 µM
Cc1cn([C@H]2C[C@H](N=[N+]=[N-])[C@@H](CO)O2)c(=O)[nH]c1=O [ZIDOVUDINE],selectivity ratio,[2],> 12600
same,selectivity ratio,[3],> 13100
same,EC50,[4],0.0057 µM
same,CC50 at 120 h,[5],> 94 µM
same,EC50,[6],0.0074 µM
same,EC50,[7],0.0072 µM
CC(=O)c1ccc(CN2CCC(Nc3cc(Oc4c(C)cc(C)cc4C)ccc3[N+](=O)[O-])CC2)cc1,Ratio EC50,[1],>1312
same,selectivity ratio,[2],< 1
same,selectivity ratio,[3],1310
same,EC50,[4],> 138 µM
same,CC50 at 120 h,[5],138 µM
same,EC50,[6],> 138 µM
same,EC50,[7],0.11 µM
O=C1Nc2ccc(Cl)cc2[C@@](C#CC2CC2)(C(F)(F)F)O1 [EFAVIRENZ],Ratio EC50,[1],70
same,selectivity ratio,[2],> 12
same,selectivity ratio,[3],> 855
same,CC50 at 120 h,[5],> 6.3 µM
same,EC50,[7],0.0074 µM
CC(=O)Nc1ccc(Oc2c(C)cc(C#N)cc2C)cc1NC1CCN(Cc2ccc(S(N)(=O)=O)cc2)CC1,EC50,[4],> 228 µM
same,CC50 at 120 h,[5],> 228 µM
same,EC50,[7],> 228 µM
Cc1cc(C#N)cc(C)c1Oc1ccc([N+](=O)[O-])c(NC2CCN(Cc3ccc(CO)cc3)CC2)c1,Ratio EC50,[1],>80
same,selectivity ratio,[2],< 1
same,selectivity ratio,[3],80
same,EC50,[4],> 11 µM
same,CC50 at 120 h,[5],11 µM
same,EC50,[6],> 11 µM
same,EC50,[7],0.14 µM
Cc1cc(C#N)cc(C)c1Oc1ccc([N+](=O)[O-])c(NC2CCN(Cc3ccncc3)CC2)c1,Ratio EC50,[1],>336
same,selectivity ratio,[2],< 1
same,selectivity ratio,[3],336
same,EC50,[4],> 19 µM
same,CC50 at 120 h,[5],19 µM
same,EC50,[6],> 19 µM
same,EC50,[7],0.056 µM
CC(=O)c1ccc(CN2CCC(Nc3cc(Oc4c(C)cc(C#N)cc4C)ccc3[N+](=O)[O-])CC2)cc1,Ratio EC50,[1],>1630
same,selectivity ratio,[3],> 1630
same,EC50,[4],> 251 µM
same,CC50 at 120 h,[5],> 251 µM
same,EC50,[6],> 251 µM
same,EC50,[7],0.15 µM
Cc1cc(C#N)cc(C)c1Oc1ccc([N+](=O)[O-])c(NC2CCN(Cc3ccc([N+](=O)[O-])cc3)CC2)c1,Ratio EC50,[1],>269
same,selectivity ratio,[2],< 1
same,selectivity ratio,[3],269
same,EC50,[4],> 182 µM
same,CC50 at 120 h,[5],182 µM
same,EC50,[6],> 182 µM
same,EC50,[7],0.67 µM
Cc1cc(C)c(Oc2ccc([N+](=O)[O-])c(NC3CCN(Cc4ccc(C(=O)O)cc4)CC3)c2)c(C)c1,Ratio EC50,[1],>161
same,selectivity ratio,[2],< 1
same,selectivity ratio,[3],161
same,EC50,[4],> 35 µM
same,CC50 at 120 h,[5],35 µM
same,EC50,[6],> 35 µM
same,EC50,[7],0.22 µM
Cc1cc(C)c(Oc2ccc([N+](=O)[O-])c(NC3CCN(Cc4ccc(S(N)(=O)=O)cc4)CC3)c2)c(C)c1,Ratio EC50,[1],>615
same,selectivity ratio,[2],< 1
same,selectivity ratio,[3],615
same,EC50,[4],> 22 µM
same,CC50 at 120 h,[5],22 µM
same,EC50,[6],> 22 µM
same,EC50,[7],0.036 µM
COC(=O)c1ccc(CN2CCC(Nc3cc(Oc4c(C)cc(C#N)cc4C)ccc3[N+](=O)[O-])CC2)cc1,Ratio EC50,[1],>1208
same,selectivity ratio,[3],≥ 1210
same,EC50,[4],> 160 µM
same,CC50 at 120 h,[5],≥ 160 µM
same,EC50,[6],> 160 µM
same,EC50,[7],0.13 µM
